Measured values from different studies.
Compare with care: the assays were run in different laboratories.
Observed: cell growth or viability

| Structure (SMILES) | cell line | technique | time | CC50 |
| --- | --- | --- | --- | --- |
| Cc1cn([C@H]2C[C@H](N=[N+]=[N-])[C@@H](CO)O2)c(=O)[nH]c1=O | CEM-GFP | MTT | 48 h | > 200 µg/mL |
| O=C(N[C@@H](Cc1ccccc1)C(=O)c1ncc(-c2ccccc2)o1)[C@H](Cc1ccccc1)NC(=O)N1CCOCC1 | MRC-5 SV2 | – | – | > 64 µM |
| C[C@@H]1O[C@@H](OC[C@H]2O[C@@H](Oc3c(-c4ccc(O)c(O)c4)oc4cc(O)cc(O)c4c3=O)[C@H](O)[C@@H](O)[C@@H]2O)[C@H](O)[C@H](O)[C@H]1O | CEM-GFP | MTT | 48 h | > 250 µg/mL |
| COC(=O)c1c(C)ncn1CC(c1c[nH]c2ccccc12)c1c[nH]c2ccccc12 | HaCaT | MTS | 24 h | > 20 µM |
| Cc1ccc(C(=O)Nc2ccc(S(=O)(=O)O)c3cc(S(=O)(=O)O)cc(S(=O)(=O)O)c23)cc1NC(=O)c1cccc(NC(=O)Nc2cccc(C(=O)Nc3cc(C(=O)Nc4ccc(S(=O)(=O)O)c5cc(S(=O)(=O)O)cc(S(=O)(=O)O)c45)ccc3C)c2)c1 | MRC-5 SV2 | resazurin | 72 h | > 64 µM |
| O=C(N[C@@H](Cc1ccccc1)C(=O)c1cn(COCc2ccccc2)nn1)[C@H](Cc1ccccc1)NC(=O)N1CCOCC1 | MRC-5 SV2 | – | – | > 64 µM |
| Cc1ncnc2c1c(SC(F)(F)F)cn2[C@@H]1O[C@H](CO)[C@@H](O)[C@H]1O | MRC-5 SV2 | resazurin | 72 h | 36.8 µM |
| CCCCCCCCCCCCCCCCOP(=O)([O-])OCC[N+](C)(C)C | HaCaT | MTS | 24 h | > 20 µM |
| N=C(N)c1ccc(/N=N/Nc2ccc(C(=N)N)cc2)cc1 | MRC-5 SV2 | resazurin | 72 h | > 64 µM |
| O=C(N[C@@H](Cc1ccccc1)C(=O)c1ncc(-c2ccccc2)s1)[C@H](Cc1ccccc1)NC(=O)N1CCOCC1 | MRC-5 SV2 | – | – | > 64 µM |
| CCOC(=O)c1cn(CC(c2cn(C)c3ccc(C)cc23)c2cn(C)c3ccc(C)cc23)c(C)c1C(=O)OC | HaCaT | MTS | 24 h | > 20 µM |
